Reference: ChEMBL document CHEMBL1649131, “Tigecycline therapy significantly reduces the concentrations of inflammatory pulmonary cytokines and chemokines in a murine model of Mycoplasma pneumoniae pneumonia” (Antimicrob Agents Chemother, 2009)
In brackets after ≈: the same amount, converted by molar mass. Activity calls are given as the source filed them. No cut-off for these calls is given here.

How the values were obtained:
[1] = system: Mus musculus; experiment: Immunological activity in BALB/c mouse infected with Mycoplasma pneumoniae ATCC 29342 assessed as decrease in IL1-beta level in bronchoalveolar lavage fluid at 10 mg/kg, sc on first day followed by regimen of 5 mg/kg for 5 days measured after 6 days; assay type: functional, organism-based
Procedure, shortened: (§1)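 In BALB/c females infected intranasally with 10^7 CFU M. pneumoniae, sc dosing ran daily from day 1: 10 mg/kg first, then 5 mg/kg; saline placebo. BAL (500 µl SP4 broth via trachea) was collected ~24 h after the last dose at 1, 3 or 6 days of therapy, and cytokine/chemokine concentrations were measured, given as mean ± SD. There were 10 mice/group per time point; t test and two-way ANOVA were used, P<0.05.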

[2] = system: Mycoplasmoides pneumoniae; experiment: Antimicrobial activity against Mycoplasma pneumoniae by agar dilution method; assay type: functional
[3] = system: Mus musculus; experiment: Immunological activity in BALB/c mouse infected with Mycoplasma pneumoniae ATCC 29342 assessed as decrease in IL1-beta level in bronchoalveolar lavage fluid at 10 mg/kg, sc on first day followed by regimen of 5 mg/kg for 5 days measured after 3 days; assay type: functional, organism-based; procedure, shortened: as §1
[4] = Cmax in human serum at […] followed by regimen of […] for every 12 hrs; assay type: ADME, organism-based; design: route intravenous
[5] = system: Mus musculus; experiment: Immunological activity in BALB/c mouse infected with Mycoplasma pneumoniae ATCC 29342 assessed as decrease in MIG level in bronchoalveolar lavage fluid at 10 mg/kg, sc on first day followed by regimen of 5 mg/kg for 5 days measured after 3 days; assay type: functional, organism-based; procedure, shortened: as §1
[6] = AUC in mouse pneumoniae model at 5 mg/kg; assay type: ADME, organism-based; design: dose 5 mg/kg; settings: in vivo
[7] = system: Mus musculus; experiment: Immunological activity in BALB/c mouse infected with Mycoplasma pneumoniae ATCC 29342 assessed as decrease in IL-5 level in bronchoalveolar lavage fluid at 10 mg/kg, sc on first day followed by regimen of 5 mg/kg for 5 days measured after 3 days; assay type: functional, organism-based; procedure, shortened: as §1
[8] = system: Mus musculus; experiment: Immunological activity in BALB/c mouse infected with Mycoplasma pneumoniae ATCC 29342 assessed as decrease in IL-10 level in bronchoalveolar lavage fluid at 10 mg/kg, sc on first day followed by regimen of 5 mg/kg for 5 days measured after 3 days; assay type: functional, organism-based; procedure, shortened: as §1
[9] = system: Mus musculus; experiment: Immunological activity in BALB/c mouse infected with Mycoplasma pneumoniae ATCC 29342 assessed as decrease in IL-12 level in bronchoalveolar lavage fluid at 10 mg/kg, sc on first day followed by regimen of 5 mg/kg for 5 days measured after 3 days; assay type: functional, organism-based; procedure, shortened: as §1
[10] = system: Mycoplasmoides pneumoniae; experiment: Antimicrobial activity against Mycoplasma pneumoniae ATCC 29342 infected in BALB/c mouse assessed as decrease in bacterial count in bronchoalveolar lavage fluid at 10 mg/kg, sc on first day followed by regimen of 5 mg/kg for 5 days measured after 6 days; assay type: functional, organism-based; settings: M129
Procedure, shortened: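 Female BALB/c mice, 2 months old, inoculated intranasally once (day 0) with 10^7 CFU M. pneumoniae in 50 µl SP4 broth under isoflurane. From day 1, sc once daily for 6 days: 10 mg/kg day 1, then 5 mg/kg, in sterile 0.9% NaCl; saline placebo. BAL with 500 µl SP4 broth ~24 h after last dose; undiluted and 10-fold dilutions plated on SP4 agar at 37°C; colonies counted as log10 CFU/ml; 10 mice/group, two experiments.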

[11] = system: Mus musculus; experiment: Immunological activity in BALB/c mouse infected with Mycoplasma pneumoniae ATCC 29342 assessed as decrease in INF-gamma level in bronchoalveolar lavage fluid at 10 mg/kg, sc on first day followed by regimen of 5 mg/kg for 5 days measured after 6 days; assay type: functional, organism-based; procedure, shortened: as §1
[12] = system: Mus musculus; experiment: Immunological activity in BALB/c mouse infected with Mycoplasma pneumoniae ATCC 29342 assessed as decrease in KC level in bronchoalveolar lavage fluid at 10 mg/kg, sc on first day followed by regimen of 5 mg/kg for 5 days measured after 3 days; assay type: functional, organism-based; procedure, shortened: as §1
[13] = system: Mus musculus; experiment: Immunological activity in BALB/c mouse infected with Mycoplasma pneumoniae ATCC 29342 assessed as decrease in IL-6 level in bronchoalveolar lavage fluid at 10 mg/kg, sc on first day followed by regimen of 5 mg/kg for 5 days measured after 3 days; assay type: functional, organism-based; procedure, shortened: as §1
[14] = AUC (0 to 24 hrs) in human serum at […] followed by regimen of […] for every 12 hrs; assay type: ADME, organism-based; design: time < 24 hr, route intravenous
[15] = system: Mus musculus; experiment: Immunological activity in BALB/c mouse infected with Mycoplasma pneumoniae ATCC 29342 assessed as decrease in INF-gamma level in bronchoalveolar lavage fluid at 10 mg/kg, sc on first day followed by regimen of 5 mg/kg for 5 days measured after 3 days; assay type: functional, organism-based; procedure, shortened: as §1
[16] = system: Mus musculus; experiment: Immunological activity in BALB/c mouse infected with Mycoplasma pneumoniae ATCC 29342 assessed as decrease in IL-2 level in bronchoalveolar lavage fluid at 10 mg/kg, sc on first day followed by regimen of 5 mg/kg for 5 days measured after 3 days; assay type: functional, organism-based; procedure, shortened: as §1
[17] = system: Mus musculus; experiment: Immunological activity in BALB/c mouse infected with Mycoplasma pneumoniae ATCC 29342 assessed as decrease in IP-10 level in bronchoalveolar lavage fluid at 10 mg/kg, sc on first day followed by regimen of 5 mg/kg for 5 days measured after 3 days; assay type: functional, organism-based; procedure, shortened: as §1
[18] = system: Mus musculus; experiment: Immunological activity in BALB/c mouse infected with Mycoplasma pneumoniae ATCC 29342 assessed as decrease in granulocyte-macrophage colony stimulating factor level in bronchoalveolar lavage fluid at 10 mg/kg, sc on first day followed by regimen of 5 mg/kg for 5 days measured after 3 days; assay type: functional, organism-based; procedure, shortened: as §1
[19] = system: Mus musculus; experiment: Immunological activity in BALB/c mouse infected with Mycoplasma pneumoniae ATCC 29342 assessed as decrease in IL-12 level in bronchoalveolar lavage fluid at 10 mg/kg, sc on first day followed by regimen of 5 mg/kg for 5 days measured after 1 days; assay type: functional, organism-based; procedure, shortened: as §1
[20] = system: Mus musculus; experiment: Immunological activity in BALB/c mouse infected with Mycoplasma pneumoniae ATCC 29342 assessed as decrease in MIG level in bronchoalveolar lavage fluid at 10 mg/kg, sc on first day followed by regimen of 5 mg/kg for 5 days measured after 6 days; assay type: functional, organism-based; procedure, shortened: as §1
[21] = Ratio of AUC in human alveolar cells to AUC in human serum at […] followed by […] regimen for every 12 hrs; assay type: ADME, organism-based, Pneumocyte; settings: read-out: Ratio AUC
[22] = system: Mus musculus; experiment: Immunological activity in BALB/c mouse infected with Mycoplasma pneumoniae ATCC 29342 assessed as decrease in IL1-beta level in bronchoalveolar lavage fluid at 10 mg/kg, sc on first day followed by regimen of 5 mg/kg for 5 days measured after 1 days; assay type: functional, organism-based; procedure, shortened: as §1
[23] = system: Mus musculus; experiment: Immunological activity in BALB/c mouse infected with Mycoplasma pneumoniae ATCC 29342 assessed as decrease in MCP-1 level in bronchoalveolar lavage fluid at 10 mg/kg, sc on first day followed by regimen of 5 mg/kg for 5 days measured after 3 days; assay type: functional, organism-based; procedure, shortened: as §1
[24] = system: Mycoplasmoides pneumoniae; experiment: Antimicrobial activity against Mycoplasma pneumoniae ATCC 29342 infected in BALB/c mouse assessed as decrease in bacterial infection-induced lung histopathology at 10 mg/kg, sc on first day followed by regimen of 5 mg/kg for 5 days measured after 3 days; assay type: functional, organism-based; settings: M129
Procedure, shortened: (§2)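 Infected BALB/c mice (2-month-old females, intranasal 10^7 CFU M. pneumoniae, day 0) dosed sc daily from day 1: 10 mg/kg then 5 mg/kg, saline vehicle/placebo. Lungs with trachea fixed in 10% buffered formalin ~24 h after last dose, whole-mount paraffin sections stained H&E and scored for histopathology (HPS) and parenchymal pneumonia subscore; 10 mice/group per time point, two experiments; two-way ANOVA and t test.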

[25] = system: Mus musculus; experiment: Immunological activity in BALB/c mouse infected with Mycoplasma pneumoniae ATCC 29342 assessed as decrease in INF-gamma level in bronchoalveolar lavage fluid at 10 mg/kg, sc on first day followed by regimen of 5 mg/kg for 5 days measured after 1 days; assay type: functional, organism-based; procedure, shortened: as §1
[26] = system: Mus musculus; experiment: Immunological activity in BALB/c mouse infected with Mycoplasma pneumoniae ATCC 29342 assessed as decrease in IL-12 level in bronchoalveolar lavage fluid at 10 mg/kg, sc on first day followed by regimen of 5 mg/kg for 5 days measured after 6 days; assay type: functional, organism-based; procedure, shortened: as §1
[27] = system: Mycoplasmoides pneumoniae; experiment: Antimicrobial activity against Mycoplasma pneumoniae ATCC 29342 infected in BALB/c mouse assessed as decrease in bacterial infection-induced parenchymal cell histopathology at 10 mg/kg, sc on first day followed by regimen of 5 mg/kg for 5 days measured after 3 days; assay type: functional, organism-based; settings: M129; procedure, shortened: as §2
[28] = system: Mus musculus; experiment: Immunological activity in BALB/c mouse infected with Mycoplasma pneumoniae ATCC 29342 assessed as decrease in IL-4 level in bronchoalveolar lavage fluid at 10 mg/kg, sc on first day followed by regimen of 5 mg/kg for 5 days measured after 3 days; assay type: functional, organism-based; procedure, shortened: as §1
[29] = system: Mus musculus; experiment: Immunological activity in BALB/c mouse infected with Mycoplasma pneumoniae ATCC 29342 assessed as decrease in MIG level in bronchoalveolar lavage fluid at 10 mg/kg, sc on first day followed by regimen of 5 mg/kg for 5 days measured after 1 days; assay type: functional, organism-based; procedure, shortened: as §1
[30] = system: Mus musculus; experiment: Immunological activity in BALB/c mouse infected with Mycoplasma pneumoniae ATCC 29342 assessed as decrease in TNFalpha level in bronchoalveolar lavage fluid at 10 mg/kg, sc on first day followed by regimen of 5 mg/kg for 5 days measured after 3 days; assay type: functional, organism-based; procedure, shortened: as §1
[31] = system: Mus musculus; experiment: Immunological activity in BALB/c mouse infected with Mycoplasma pneumoniae ATCC 29342 assessed as decrease in MIP-1alpha level in bronchoalveolar lavage fluid at 10 mg/kg, sc on first day followed by regimen of 5 mg/kg for 5 days measured after 3 days; assay type: functional, organism-based; procedure, shortened: as §1
[32] = Ratio of Cmax in human lung to Cmax in human serum at […] followed by […] regimen for every 12 hrs; assay type: ADME, organism-based

## CN(C)c1cc(NC(=O)CNC(C)(C)C)c(O)c2c1C[C@H]1C[C@H]3[C@H](N(C)C)C(O)=C(C(N)=O)C(=O)[C@@]3(O)C(O)=C1C2=O [TIGECYCLINE]
[1]
  Activity: Active
[2]
  MIC: 0.06 µg/mL (≈ 0.102 µM)
[3]
  Activity: Active
[4]
  Cmax: 630 ng/mL
[5]
  Activity: Active
[6]
  AUC: 2900 ng·h/mL
[7]
  Activity: inactive
[8]
  Activity: inactive
[9]
  Activity: Active
[10]
  Activity: Active
[11]
  Activity: Active
[12]
  Activity: inactive
[13]
  Activity: inactive
[14]
  AUC at 24 h: 4700 ng·h/mL
[15]
  Activity: Active
[16]
  Activity: inactive
[17]
  Activity: Active
[18]
  Activity: inactive
[19]
  Activity: Active
[20]
  Activity: Active
[21]
  Kp at 12 h: 78
[22]
  Activity: Active
[23]
  Activity: inactive
[24]
  Activity: Active
[25]
  Activity: Active
[26]
  Activity: Active
[27]
  Activity: Active
[28]
  Activity: inactive
[29]
  Activity: Active
[30]
  Activity: Active
[31]
  Activity: Active
[32]
  Kp at 12 h: 8.6
